Reference: ChEMBL document CHEMBL1124284, “Design of novel inhibitors of aminopeptidases. Synthesis of peptide-derived diamino thiols and sulfur replacement analogues of bestatin” (J Med Chem, 1988)

Test: Inhibition of partially purified soluble aminopeptidase from rat brain
Conditions: read-out: I50
Procedure, shortened: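 Enzyme from whole fresh Sprague-Dawley rat brain: homogenized in ice-cold 50 mM Tris-HCl pH 7.4 with 1 mM DTT and 0.01 mM ZnCl2, soluble supernatant taken after 80000g spin, 40–70% ammonium sulfate cut, dialyzed. About 30 μg protein started the reaction with leucine p-nitroanilide (final 100 μM), up to 1 h at 37 °C or room temperature. Released p-nitroaniline read at 550 nm.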

Row | IC50 [nM] | SMILES
1 | 170 | CC(C)C[C@H](NC(=O)[C@@H](O)[C@H](N)Cc1ccccc1)C(=O)O [UBENIMEX]
2 | 1600 | CC(C)C[C@H](NC(=O)C(S)[C@@H](N)Cc1ccccc1)C(=O)O (stereo partly drawn)
3 | 7500 | CC(C)CCNCC(S)[C@H](N)CC(C)C (stereo in doubt; 59)
4 | 29 | CC(C)CCNCC(S)[C@@H](N)CC(C)C (stereo in doubt; 56)
5 | 10 | CC(C)C[C@H](N)CS
6 | 10000 | CC(C)C[C@H](NC(=O)C(S)[C@H](N)Cc1ccccc1)C(=O)O (stereo in doubt; 78)
7 | 34 | CC(C)C[C@H](NCC(S)[C@@H](N)CC(C)C)C(N)=O (stereo partly drawn)
8 | 220 | CC(C)C[C@H](NCC(S)[C@@H](N)Cc1ccccc1)C(=O)O (stereo in doubt; 71)
9 | 580 | CC(C)C[C@@H](NC(=O)[C@H](Cc1ccccc1)NCC(O)[C@@H](N)Cc1ccccc1)C(=O)O (stereo partly drawn)
10 | 4 | CC(C)C[C@@H](NC(=O)[C@H](Cc1ccccc1)NCC(S)[C@@H](N)CC(C)C)C(=O)O (stereo partly drawn)
11 | 2500 | CC(C)CCNCC(S)[C@H](N)CC(C)C (stereo in doubt; 60)
12 | 1 | CC(C)C[C@@H](NC(=O)[C@H](Cc1ccccc1)NCC(S)[C@@H](N)Cc1ccccc1)C(=O)O (stereo partly drawn)
13 | 4400 | CC(C)C[C@H](NCC(S)[C@@H](N)Cc1ccccc1)C(=O)O (stereo in doubt; 70)
14 | 3100 | CC(C)CCNCC(S)[C@H](N)Cc1ccccc1 (stereo in doubt; 57)
15 | 300 | CC(C)CCNCC(S)[C@@H](N)Cc1ccccc1 (stereo in doubt; 53)
16 | 81 | CC(C)CCNCC(S)[C@@H](N)CC(C)C (stereo in doubt; 55)
17 | 240000 | CC(C)C[C@@H](NC(=O)[C@H](Cc1ccccc1)NCCS)C(=O)O
18 | 600 | CC(C)CCNCC(S)[C@H](N)Cc1ccccc1 (stereo in doubt; 58)
19 | 220 | CC(C)C[C@H](NC(=O)C(S)[C@H](N)Cc1ccccc1)C(=O)O (stereo in doubt; 79)
20 | 20 | CC(C)CCNCC(S)[C@@H](N)Cc1ccccc1 (stereo in doubt; 54)
21 | 33 | CC(C)C[C@H](NCC(S)[C@@H](N)Cc1ccccc1)C(N)=O (stereo partly drawn)

Row | SMILES | IC50 [nM]
22 | N[C@H](CS)Cc1ccccc1 | 39
23 | N[C@@H](CS)Cc1ccccc1 | 6900
